Results published in ChEMBL document CHEMBL1909609, “Synthesis of purine modified 2'-C-methyl nucleosides as potential anti-HCV agents” (Bioorg Med Chem Lett, 2011).
pEC50: −log10 of the molar value. The source made the active and inactive calls. The calls are words filed in the database; no cut-off is given here.

Assays:
[1] = system: Human immunodeficiency virus 1; assay: Antiviral activity against HIV1 LAI infected in human peripheral blood mononuclear cells assessed as inhibition of viral replication after 5 days by quantitative RT-PCR analysis; type: functional, organism-based; details: Human immunodeficiency virus 1, LAI, 120 h
How it was run: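 Primary human PBM cells were infected with HIV-1 LAI, and AZT was run as the positive standard.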

[2] = system: Hepatitis C virus; assay: Antiviral activity against HCV infected in human HuH7 cells assessed as inhibition of viral replication at 10 uM by RT-PCR analysis; type: functional, Hepacivirus hominis; details: Huh-7
How it was run: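 Huh7 cells carrying a subgenomic HCV replicon, with compounds tested at 10 μM. HCV RNA and ribosomal RNA were extracted and amplified together, so cytotoxicity was read at the same time as replicon inhibition.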

[3] = system: Huh-7; assay: Cytotoxicity against human HuH7 cells assessed as rRNA level at 10 uM; type: cell-based; details: huh-7, 10 µM
How it was run: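 Huh7 cells carrying a subgenomic HCV replicon were given compound at 10 μM. Cytotoxicity was measured alongside anti-HCV activity by extracting and amplifying ribosomal RNA together with HCV RNA.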

[4] = Cytotoxicity against human PBMC after 5 days; type: cell-based
[5] = Cytotoxicity against african green monkey Vero after 5 days; type: cell-based; details: chlorocebus sabaeus, Vero cells
[6] = (§1) Cytotoxicity against human CEM after 5 days; type: cell-based, CCRF-CEM; details: CEM cells (CCRF-CEM)
[7] = system: Hepatitis C virus; assay: Antiviral activity against HCV infected in human HuH7 cells assessed as inhibition of viral replication by RT-PCR analysis; type: functional, organism-based, Hepacivirus hominis; details: Huh-7
How it was run: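 Subgenomic HCV replicon system in Huh7 cells. HCV RNA and ribosomal RNA were both extracted and amplified, with the rRNA signal giving cytotoxicity at the same time as antiviral activity.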

[8] = Chemical stability of the compound in phosphate buffer at pH 7.4 assessed as formation of complex mixture product after 3 days; type: physicochemical; details: pH 7.4, 72 h
[9] = system: CCRF-CEM; assay: as §1; type: cell-based; details: ccrf-cem, 120 h
[10] = target: T1, Adenosine deaminase (Homo sapiens) (UniProt P00813); assay: Activity at adenosine deaminase assessed as nitrogen to oxygen transformation
T1 sequence (whole entry): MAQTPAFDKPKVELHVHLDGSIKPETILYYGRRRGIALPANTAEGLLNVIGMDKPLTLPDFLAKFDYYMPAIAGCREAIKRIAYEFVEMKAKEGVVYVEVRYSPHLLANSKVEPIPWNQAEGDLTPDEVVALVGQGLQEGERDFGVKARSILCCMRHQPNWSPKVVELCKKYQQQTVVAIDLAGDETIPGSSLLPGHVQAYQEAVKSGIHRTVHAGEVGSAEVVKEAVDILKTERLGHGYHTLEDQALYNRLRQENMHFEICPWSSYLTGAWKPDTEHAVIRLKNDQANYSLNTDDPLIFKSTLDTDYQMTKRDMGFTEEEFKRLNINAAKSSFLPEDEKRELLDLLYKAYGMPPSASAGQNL

[11] = target: T1, Adenosine deaminase (Homo sapiens); assay: Activity at adenosine deaminase
How it was run: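 ADA inhibition assay: 140 μM adenosine (final) with 0.01 units adenosine deaminase in 50 mM potassium phosphate, pH 7.4; compounds at 10 μM. Absorbance at 265 nm followed over four minutes. Inhibition judged from the change in slope relative to no-compound control, with a slope nearing zero indicating inhibition.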

In the case of COc1nc(Cl)nc2c1ncn2[C@@H]1O[C@H](CO)[C@@H](O)[C@@]1(C)O, the pEC50 [1] was under 4.00, the EC90 [1] was over 100 µM and the inhibition at 10 µM [2] was 14%. It also gave an Activity [3] of 9.8%, a CC50 at 120 h [4] of over 100 µM and a CC50 at 120 h [5] of over 100 µM. It also gave a CC50 at 120 h [6] of over 100 µM.
For C[C@@]1(O)[C@H](O)[C@@H](CO)O[C@H]1n1cnc2c(N)nc(NN)nc21, the pEC50 [1] was under 4.00, the EC90 [1] was over 100 µM and the pEC50 [7] was 5.22. The inhibition at 10 µM [2] was 85%, the Activity [3] was 7% and the Stability [8] was “Unstable”. It also gave a CC50 at 120 h [4] of over 100 µM, a CC50 at 120 h [5] of over 100 µM and a CC50 at 120 h [6] of over 100 µM.
For C[C@@]1(OC(=O)c2ccccc2)[C@H](OC(=O)c2ccccc2)[C@@H](COC(=O)c2ccccc2)O[C@H]1n1cnc2c(N)nc(NO)nc21, the pEC50 [1] was 5.06, the EC90 [1] was 42 µM and the inhibition at 10 µM [2] was 66%. The Activity [3] was 76%, the CC50 at 120 h [4] was over 100 µM and the CC50 at 120 h [5] was 42 µM. The CC50 at 120 h [6] was 27 µM.
With C[C@@]1(O)[C@H](O)[C@@H](CO)O[C@H]1n1cnc2c(=O)[nH]nc(N)c21 the pEC50 [1] was under 4.00, the EC90 [1] was over 100 µM and the inhibition at 10 µM [2] was 0%. It also gave an Activity [3] of 0%, a CC50 at 120 h [4] of over 100 µM and a CC50 at 120 h [5] of over 100 µM. The CC50 at 120 h [6] was over 100 µM.
C[C@@]1(O)[C@H](O)[C@@H](CO)O[C@H]1n1cnc2c(N)nc(Cl)nc21 gave a pEC50 [1] of under 4.00, an EC90 [1] of over 100 µM and an inhibition at 10 µM [2] of 0%. It also gave an Activity [3] of 5.8%, a CC50 at 120 h [4] of over 100 µM and a CC50 at 120 h [5] of over 100 µM. For the same compound, the CC50 at 120 h [6] was over 100 µM.
With CCOC(=O)[C@H](C)NP(=O)(OC[C@H]1O[C@@H](n2cnc3c(N)nc(NN)nc32)[C@](C)(O)[C@@H]1O)Oc1ccccc1 (some centres undefined) the pEC50 [7] was 6.05.
Compound C[C@@]1(O)[C@H](O)[C@@H](CO)O[C@H]1n1cnc2c(N)nc(-n3cc([Si](C)(C)C)nn3)nc21 has a pEC50 [1] of under 4.00, an EC90 [1] of over 100 µM and an inhibition at 10 µM [2] of 0%. For the same compound, the Activity [3] was 0%, the CC50 at 120 h [4] was over 100 µM and the CC50 at 120 h [5] was over 100 µM. It also gave a CC50 at 120 h [6] of over 100 µM.
For C[C@@]1(O)[C@H](O)[C@@H](CO)O[C@H]1n1cnc2c1nc(N)n1nc(-c3ccco3)nc21, the pEC50 [1] was under 4.00, the EC90 [1] was over 100 µM and the inhibition at 10 µM [2] was 0%. For the same compound, the Activity [3] was 0%, the CC50 at 120 h [4] was over 100 µM and the CC50 at 120 h [5] was over 100 µM. For the same compound, the CC50 at 120 h [6] was over 100 µM.
In the case of Cc1nc2c3ncn([C@@H]4O[C@H](CO)[C@@H](O)[C@@]4(C)O)c3nc(N)n2n1, the pEC50 [1] was under 4.00, the EC90 [1] was over 100 µM and the inhibition at 10 µM [2] was 0%. The Activity [3] was 0%, the CC50 at 120 h [4] was over 100 µM and the CC50 at 120 h [5] was over 100 µM. It also gave a CC50 at 120 h [6] of over 100 µM.
With Cc1nc(N)nc2c1ncn2[C@@H]1O[C@H](CO)[C@@H](O)[C@@]1(C)O the pEC50 [1] was 4.15, the EC90 [1] was over 100 µM and the inhibition at 10 µM [2] was 0%. It also gave an Activity [3] of 0%, a CC50 at 120 h [4] of over 100 µM and a CC50 at 120 h [5] of over 100 µM. For the same compound, the CC50 at 120 h [6] was 13 µM.
With C[C@@]1(OC(=O)c2ccccc2)[C@H](OC(=O)c2ccccc2)[C@@H](COC(=O)c2ccccc2)O[C@H]1n1cnc2c(Cl)nc(NO)nc21 the pEC50 [1] was 4.77, the EC90 [1] was 65 µM and the inhibition at 10 µM [2] was 100%. It also gave an Activity [3] of 100%, a CC50 at 120 h [4] of 43 µM and a CC50 at 120 h [5] of over 100 µM. For the same compound, the CC50 [9] was 7.3 µM.
Compound CCOP(=O)(OCC)c1nc(N)nc2c1ncn2[C@@H]1O[C@H](CO)[C@@H](O)[C@@]1(C)O has a pEC50 [1] of under 4.00, an EC90 [1] of over 100 µM and an inhibition at 10 µM [2] of 19%. The Activity [3] was 15%, the CC50 at 120 h [4] was over 100 µM and the Activity [10] was “inactive”. It also gave a CC50 at 120 h [5] of over 100 µM and a CC50 at 120 h [6] of over 100 µM.
C[C@@]1(O)[C@H](O)[C@@H](CO)O[C@H]1n1cnc2c(=N)n(N)[nH]c(=O)c21 gave a pEC50 [1] of under 4.00, an EC90 [1] of over 100 µM and an inhibition at 10 µM [2] of 0%. For the same compound, the Activity [3] was 0%, the CC50 at 120 h [4] was over 100 µM and the CC50 at 120 h [5] was over 100 µM. The CC50 at 120 h [6] was over 100 µM.
Work on CCOC(=O)[C@H](C)NP(=O)(OC[C@H]1O[C@@H](n2cnc3c(C)nc(N)nc32)[C@](C)(O)[C@@H]1O)Oc1ccccc1 (some centres undefined) yielded a pEC50 [1] of 4.17, an EC90 [1] of over 100 µM and an inhibition at 10 µM [2] of 0%. The Activity [3] was 0%, the CC50 at 120 h [4] was over 100 µM and the CC50 at 120 h [5] was over 100 µM. It also gave a CC50 at 120 h [6] of over 100 µM.
Work on C[C@@]1(O)[C@H](O)[C@@H](CO)O[C@H]1n1cnc2c(N)nc(-n3ccnn3)nc21 yielded a pEC50 [1] of under 4.00, an EC90 [1] of over 100 µM and an inhibition at 10 µM [2] of 0%. For the same compound, the Activity [3] was 0%, the CC50 at 120 h [4] was over 100 µM and the Activity [10] was “inactive”. For the same compound, the CC50 at 120 h [5] was over 100 µM, the CC50 at 120 h [6] was over 100 µM and the Activity [11] was “Active”.
CCOP(=O)(O)c1nc(N)nc2c1ncn2[C@@H]1O[C@H](CO)[C@@H](O)[C@@]1(C)O showed a pEC50 [1] of under 4.00, an EC90 [1] of over 100 µM and an inhibition at 10 µM [2] of 19%. The Activity [3] was 15%, the CC50 at 120 h [4] was over 100 µM and the Activity [10] was “inactive”. For the same compound, the CC50 at 120 h [5] was over 100 µM and the CC50 at 120 h [6] was over 100 µM.
Compound C[C@@]1(O)[C@H](O)[C@@H](CO)O[C@H]1n1cnc(C(=O)NN)c1/C(N)=N/N has a pEC50 [1] of under 4.00, an EC90 [1] of over 100 µM and an inhibition at 10 µM [2] of 0%. For the same compound, the Activity [3] was 9%, the CC50 at 120 h [4] was over 100 µM and the CC50 at 120 h [5] was over 100 µM. It also gave a CC50 at 120 h [6] of over 100 µM.
C[C@@]1(O)[C@H](O)[C@@H](CO)O[C@H]1n1cnc2c(N)n[nH]c(=O)c21 showed a pEC50 [1] of under 4.00, an EC90 [1] of over 100 µM and an inhibition at 10 µM [2] of 0%. For the same compound, the Activity [3] was 0%, the CC50 at 120 h [4] was over 100 µM and the Activity [10] was “inactive”. The CC50 at 120 h [5] was over 100 µM and the CC50 at 120 h [6] was over 100 µM.
C[C@@]1(O)[C@H](O)[C@@H](CO)O[C@H]1n1cnc2c(N)nc(N=[N+]=[N-])nc21 showed a pEC50 [1] of under 4.00, an EC90 [1] of over 100 µM and an inhibition at 10 µM [2] of 5.2%. For the same compound, the Activity [3] was 0%, the CC50 at 120 h [4] was over 100 µM and the CC50 at 120 h [5] was over 100 µM. For the same compound, the CC50 at 120 h [6] was over 100 µM.
